Results published in ChEMBL document CHEMBL2375313, “Synthesis, in vitro antitumor evaluation and DNA-binding study of novel tetrahydroquinolines and some derived tricyclic and tetracyclic ring systems” (Eur J Med Chem, 2013).

Legend:
Type in all cases: functional
[1] = tested on: NCI-H23; test: Cytotoxicity against human NCI-H23 cells assessed as growth inhibition at 10 uM after 48 hrs by sulphorhodamine B assay; details: NCI-H23, 48 h, read-out: GI
Method in brief: (§1)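 NCI-60 one-dose screen per the NCI Drug Evaluation Branch protocol. Cells given a single 10 µM concentration with 48 h continuous exposure. Growth estimated by sulphorhodamine B protein assay. Result expressed as percentage growth inhibition relative to untreated growth.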

[2] = Cytotoxicity against human EKVX cells assessed as growth inhibition at 10 uM after 48 hrs by sulphorhodamine B assay; details: read-out: GI; method in brief: as §1
[3] = tested on: A549; test: Cytotoxicity against human A549 cells assessed as growth inhibition at 10 uM after 48 hrs by sulphorhodamine B assay; details: A549, 48 h, read-out: GI; method in brief: as §1
[4] = tested on: NCI/ADR-RES; test: Cytotoxicity against human NCI/ADR-RES cells assessed as growth inhibition at 10 uM after 48 hrs by sulphorhodamine B assay; details: read-out: GI; method in brief: as §1
[5] = tested on: SNB-75; test: Cytotoxicity against human SNB75 cells assessed as growth inhibition at 10 uM after 48 hrs by sulphorhodamine B assay; details: SNB-75, 48 h, read-out: GI; method in brief: as §1
[6] = tested on: U-251; test: Cytotoxicity against human U251 cells assessed as growth inhibition at 10 uM after 48 hrs by sulphorhodamine B assay; details: U-251, 48 h, read-out: GI; method in brief: as §1
[7] = tested on: SNB-19; test: Cytotoxicity against human SNB19 cells assessed as growth inhibition at 10 uM after 48 hrs by sulphorhodamine B assay; details: SNB-19, 48 h, read-out: GI; method in brief: as §1
[8] = tested on: SF-295; test: Cytotoxicity against human SF295 cells assessed as growth inhibition at 10 uM after 48 hrs by sulphorhodamine B assay; details: SF-295, 48 h, read-out: GI; method in brief: as §1
[9] = tested on: DU-145; test: Cytotoxicity against human DU145 cells assessed as growth inhibition at 10 uM after 48 hrs by sulphorhodamine B assay; details: DU-145, 48 h, read-out: GI; method in brief: as §1
[10] = tested on: SF-268; test: Cytotoxicity against human SF268 cells assessed as growth inhibition at 10 uM after 48 hrs by sulphorhodamine B assay; details: SF-268, 48 h, read-out: GI; method in brief: as §1
[11] = tested on: PC-3; test: Cytotoxicity against human PC3 cells assessed as growth inhibition at 10 uM after 48 hrs by sulphorhodamine B assay; details: PC-3, 48 h, read-out: GI; method in brief: as §1
[12] = tested on: UACC-62; test: Cytotoxicity against human UACC62 cells assessed as growth inhibition at 10 uM after 48 hrs by sulphorhodamine B assay; details: UACC-62, 48 h, read-out: GI; method in brief: as §1
[13] = tested on: SK-MEL-2; test: Cytotoxicity against human SK-MEL-2 cells assessed as growth inhibition at 10 uM after 48 hrs by sulphorhodamine B assay; details: SK-MEL-2, 48 h, read-out: GI; method in brief: as §1
[14] = tested on: SK-MEL-5; test: Cytotoxicity against human SK-MEL-5 cells assessed as growth inhibition at 10 uM after 48 hrs by sulphorhodamine B assay; details: SK-MEL-5, 48 h, read-out: GI; method in brief: as §1
[15] = tested on: M14; test: Cytotoxicity against human M14 cells assessed as growth inhibition at 10 uM after 48 hrs by sulphorhodamine B assay; details: M14, 48 h, read-out: GI; method in brief: as §1
[16] = tested on: LOX IMVI; test: Cytotoxicity against human LOXIMVI cells assessed as growth inhibition at 10 uM after 48 hrs by sulphorhodamine B assay; details: read-out: GI; method in brief: as §1
[17] = tested on: UO-31; test: Cytotoxicity against human UO31 cells assessed as growth inhibition at 10 uM after 48 hrs by sulphorhodamine B assay; details: UO-31, 48 h, read-out: GI; method in brief: as §1
[18] = tested on: CAKI-1; test: Cytotoxicity against human Caki1 cells assessed as growth inhibition at 10 uM after 48 hrs by sulphorhodamine B assay; details: CAKI-1, 48 h, read-out: GI; method in brief: as §1
[19] = tested on: RXF 393; test: Cytotoxicity against human RXF393 cells assessed as growth inhibition at 10 uM after 48 hrs by sulphorhodamine B assay; details: RXF 393, 48 h, read-out: GI; method in brief: as §1
[20] = tested on: ACHN; test: Cytotoxicity against human ACHN cells assessed as growth inhibition at 10 uM after 48 hrs by sulphorhodamine B assay; details: read-out: GI; method in brief: as §1
[21] = tested on: SR; test: Cytotoxicity against human SR cells assessed as growth inhibition at 10 uM after 48 hrs by sulphorhodamine B assay; details: read-out: GI; method in brief: as §1
[22] = tested on: A498; test: Cytotoxicity against human A498 cells assessed as growth inhibition at 10 uM after 48 hrs by sulphorhodamine B assay; details: A498, 48 h, read-out: GI; method in brief: as §1
[23] = tested on: RPMI-8226; test: Cytotoxicity against human RPMI8226 cells assessed as growth inhibition at 10 uM after 48 hrs by sulphorhodamine B assay; details: RPMI-8226, 48 h, read-out: GI; method in brief: as §1
[24] = tested on: MOLT-4; test: Cytotoxicity against human MOLT4 cells assessed as growth inhibition at 10 uM after 48 hrs by sulphorhodamine B assay; details: MOLT-4, 48 h, read-out: GI; method in brief: as §1
[25] = tested on: K562; test: Cytotoxicity against human K562 cells assessed as growth inhibition at 10 uM after 48 hrs by sulphorhodamine B assay; details: K562, 48 h, read-out: GI; method in brief: as §1
[26] = tested on: HL-60(TB); test: Cytotoxicity against human HL-60(TB) cells assessed as growth inhibition at 10 uM after 48 hrs by sulphorhodamine B assay; details: HL-60, 48 h, read-out: GI
Method in brief: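 NCI-60 one-dose primary screen run to the Drug Evaluation Branch protocol. Cells are exposed to a single 10 µM concentration for 48 h continuously, and growth is read by SRB protein assay. Data are reported as percent growth of treated cells, expressed as % growth inhibition.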

[27] = tested on: SK-OV-3; test: Cytotoxicity against human SKOV3 cells assessed as growth inhibition at 10 uM after 48 hrs by sulphorhodamine B assay; details: SK-OV-3, 48 h, read-out: GI; method in brief: as §1
[28] = tested on: CCRF-CEM; test: Cytotoxicity against human CCRF-CEM cells assessed as growth inhibition at 10 uM after 48 hrs by sulphorhodamine B assay; details: read-out: GI; method in brief: as §1
[29] = tested on: OVCAR-5; test: Cytotoxicity against human OVCAR5 cells assessed as growth inhibition at 10 uM after 48 hrs by sulphorhodamine B assay; details: OVCAR-5, 48 h, read-out: GI; method in brief: as §1
[30] = tested on: OVCAR-4; test: Cytotoxicity against human OVCAR4 cells assessed as growth inhibition at 10 uM after 48 hrs by sulphorhodamine B assay; details: OVCAR-4, 48 h, read-out: GI; method in brief: as §1
[31] = tested on: IGROV-1; test: Cytotoxicity against human IGROV1 cells assessed as growth inhibition at 10 uM after 48 hrs by sulphorhodamine B assay; details: IGROV-1, 48 h, read-out: GI; method in brief: as §1
[32] = tested on: T47D; test: Cytotoxicity against human T47D cells assessed as growth inhibition at 10 uM after 48 hrs by sulphorhodamine B assay; details: read-out: GI; method in brief: as §1
[33] = tested on: Hs-578T; test: Cytotoxicity against human Hs578T cells assessed as growth inhibition at 10 uM after 48 hrs by sulphorhodamine B assay; details: read-out: GI; method in brief: as §1
[34] = tested on: NCI-H522; test: Cytotoxicity against human NCI-H522 cells assessed as growth inhibition at 10 uM after 48 hrs by sulphorhodamine B assay; details: NCI-H522, 48 h, read-out: GI; method in brief: as §1
[35] = tested on: HT-29; test: Cytotoxicity against human HT-29 cells assessed as growth inhibition at 10 uM after 48 hrs by sulphorhodamine B assay; details: HT-29, 48 h, read-out: GI; method in brief: as §1
[36] = tested on: MCF7; test: Cytotoxicity against human MCF7 cells assessed as growth inhibition at 10 uM after 48 hrs by sulphorhodamine B assay; details: MCF7, 48 h, read-out: GI; method in brief: as §1
[37] = tested on: MDA-MB-435; test: Cytotoxicity against human MDA-MB-435 cells assessed as growth inhibition at 10 uM after 48 hrs by sulphorhodamine B assay; details: MDA-MB-435, 48 h, read-out: GI; method in brief: as §1
[38] = tested on: HCT-15; test: Cytotoxicity against human HCT15 cells assessed as growth inhibition at 10 uM after 48 hrs by sulphorhodamine B assay; details: HCT-15, 48 h, read-out: GI; method in brief: as §1
[39] = tested on: MDA-MB-468; test: Cytotoxicity against human MDA-MB-468 cells assessed as growth inhibition at 10 uM after 48 hrs by sulphorhodamine B assay; details: MDA-MB-468, 48 h, read-out: GI; method in brief: as §1
[40] = tested on: HCT-116; test: Cytotoxicity against human HCT116 cells assessed as growth inhibition at 10 uM after 48 hrs by sulphorhodamine B assay; details: HCT-116, 48 h, read-out: GI; method in brief: as §1

SMILES: COc1ccc(-c2c3c(nc4ncn(N)c(=N)c24)C(C)CCC3)cc1 (stereo not given)
- inhibition of growth at 10 µM [1]: 14.4%
- inhibition of growth at 10 µM [2]: 21.5%
- inhibition of growth at 10 µM [3]: < 10%
- inhibition of growth at 10 µM [4]: < 10%
- inhibition of growth at 10 µM [5]: 14.3%
- inhibition of growth at 10 µM [6]: 16.7%
- inhibition of growth at 10 µM [7]: < 10%
- inhibition of growth at 10 µM [8]: < 10%
- inhibition of growth at 10 µM [9]: < 10%
- inhibition of growth at 10 µM [10]: < 10%
- inhibition of growth at 10 µM [11]: < 10%
- inhibition of growth at 10 µM [12]: 24%
- inhibition of growth at 10 µM [13]: 11%
- inhibition of growth at 10 µM [14]: < 10%
- inhibition of growth at 10 µM [15]: < 10%
- inhibition of growth at 10 µM [16]: < 10%
- inhibition of growth at 10 µM [17]: < 10%
- inhibition of growth at 10 µM [18]: 10%
- inhibition of growth at 10 µM [19]: < 10%
- inhibition of growth at 10 µM [20]: 14.5%
- inhibition of growth at 10 µM [21]: < 10%
- inhibition of growth at 10 µM [22]: < 10%
- inhibition of growth at 10 µM [23]: < 10%
- inhibition of growth at 10 µM [24]: < 10%
- inhibition of growth at 10 µM [25]: < 10%
- inhibition of growth at 10 µM [26]: < 10%
- inhibition of growth at 10 µM [27]: < 10%
- inhibition of growth at 10 µM [28]: < 10%
- inhibition of growth at 10 µM [29]: < 10%
- inhibition of growth at 10 µM [30]: 20%
- inhibition of growth at 10 µM [31]: < 10%
- inhibition of growth at 10 µM [32]: 18.1%
- inhibition of growth at 10 µM [33]: < 10%
- inhibition of growth at 10 µM [34]: 26%
- inhibition of growth at 10 µM [35]: < 10%
- inhibition of growth at 10 µM [36]: < 10%
- inhibition of growth at 10 µM [37]: 19%
- inhibition of growth at 10 µM [38]: 25%
- inhibition of growth at 10 µM [39]: < 10%
- inhibition of growth at 10 µM [40]: 22.3%
